Reference: ChEMBL document CHEMBL2429868, “Structural optimization of quinolon-4(1H)-imines as dual-stage antimalarials: toward increased potency and metabolic stability” (J Med Chem, 2013)
In brackets after ≈: the same amount, converted by molar mass. Activity calls are given as the source filed them. The calls are words filed in the database; no cut-off is given here.

Assays:
[1] = Selectivity index, ratio of EC50 for HEK293T cells to IC50 for blood stage of chloroquine-resistant Plasmodium falciparum W2 infected in human RBC; assay type: functional, HEK-293T
Summary of the method: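 Ratio of two values. EC50: HEK293T cells seeded the previous day in RPMI 1640/10% FBS, given serial DMSO-diluted compound for 48 h at 37 °C, 5% CO2, then MTT for 3 h; formazan read at 570 nm and EC50 fitted by nonlinear regression. IC50: 48 h W2 blood-stage growth in human RBCs, scored by YOYO-1 flow cytometry.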

Plasmodium falciparum [2] = test: Antiplasmodial activity against blood stage of chloroquine-resistant Plasmodium falciparum W2 infected in human RBC assessed as parasite growth inhibition after 48 hrs by flow cytometric analysis; assay type: functional, organism-based; conditions: W2, 48 h
HEK-293T = test: Cytotoxicity against HEK293T cells; assay type: cell-based; conditions: Homo sapiens
Summary of the method: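 HEK293T seeded the day before in RPMI 1640 with 10% FBS, penicillin/streptomycin and 2 mM L-glutamine. Serial dilutions from DMSO were added for 48 h at 37 °C, 5% CO2. Then MTT for 3 h, formazan taken up in DMSO, absorbance read at 570 nm. EC50 by nonlinear regression of the concentration–response curve.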

[3] = Inhibition of hemozoin-like crystal formation at 1 to 1000 uM after 5 days; assay type: functional
Summary of the method: (§1)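 Hemozoin-like crystal stock sonicated 3 min and diluted in broth to 2 μM final (heme equivalents). Compounds from 25 mM DMSO stocks were 0.22-μm filtered and dosed at 0–1000 μM final. Incubated 37 °C, 5% CO2, 5 days, then scored for presence or absence of crystal growth. Run in triplicate.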

Plasmodium berghei [4] = test: Antiplasmodial activity against liver stage of Plasmodium berghei infected in human HuH7 cells assessed as parasite growth inhibition incubated for 1 hr prior to parasite infection measured after 48 hrs; assay type: functional, organism-based; conditions: Huh-7, Liver
Summary of the method: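 Huh-7 cells (12 × 10^3/well) seeded the day before, given compound (10 mM MeOH stock diluted in medium) 1 h before adding 10 000 P. berghei PbGFP-Luccon sporozoites/well from mosquito salivary glands, then spun 1700g 5 min. Medium with compound renewed at 24 h. Luminescence read 48 h post-infection; IC50 by nonlinear regression of normalized dose–response.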

Plasmodium berghei [5] = test: Potency index, ratio of primaquine IC50 to compound IC50 for liver stage of Plasmodium berghei infected in human HuH7 cells; assay type: functional, Huh-7
Plasmodium falciparum [6] = test: Antiplasmodial activity against Plasmodium falciparum 3D7 transfected with yeast GFP-tagged DHODH assessed as parasite growth inhibition; assay type: functional, organism-based
Plasmodium falciparum [7] = test: Antiplasmodial activity against Plasmodium falciparum 3D7 assessed as parasite growth inhibition; assay type: functional, organism-based
[8] = Metabolic stability in rat liver microsomes assessed as compound remaining at 1 uM after 6 hrs by HPLC analysis in presence of NADPH-regenerating system; assay type: ADME, Microsome; conditions: read-out: Stability
Summary of the method: (§2)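 Compound at 1 μM incubated at 37 °C with pooled rat liver microsomes (0.2 mg protein/mL) in 10 mM phosphate buffer, pH 7.4. Reaction started with NADPH-regenerating system A (NADP+, glucose 6-phosphate, MgCl2) plus B (glucose 6-phosphate dehydrogenase); no-cofactor runs used water instead. Remaining compound measured after 6 h by RP-18 HPLC in acetonitrile/water 25:75, 1 mL/min.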

Liver microsomes [9] = test: Metabolic stability in rat liver microsomes assessed as compound remaining at 1 uM after 6 hrs by HPLC analysis in absence of NADPH-regenerating system; assay type: ADME, Microsome; summary of the method: as §2
Huh-7 = test: Cytotoxicity against human HuH7 cells assessed as cell viability up to 5 uM by AlamarBlue assay; assay type: cell-based
Summary of the method: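 Huh-7 hepatoma cells in RPMI 1640 with 10% FCS, nonessential amino acids, glutamine and 10 mM HEPES pH 7, kept at 37 °C, 5% CO2. Treated as in the liver-stage infection assay. Viability read by AlamarBlue per manufacturer's protocol.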

[10] = Inhibition of hemozoin-like crystal formation after 5 days; assay type: functional; conditions: 120 h; summary of the method: as §1
Plasmodium falciparum [11] = test: Inhibition of Plasmodium falciparum cytochrome bc1 complex using decylubiquinol as substrate at <= 10 uM by UV-visible spectrophotometric analysis
[12] = Chemical stability in aqueous buffer at pH 7.4 at 37 degC measured for 10 days; assay type: physicochemical; conditions: pH 7.4, 240 h
Summary of the method: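 Stability tested by holding compound in aqueous buffer at pH 7.4 (and pH 0.3) at 37 °C for 10 days.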

Liver microsomes [13] = test: Drug metabolism in rat liver microsomes assessed as quinoline metabolite formation through N-dealkylation of compound after 6 hrs by mass spectrophotometric analysis; assay type: ADME, Microsome

Compound	Selectivity Index [1]	IC50 (Plasmodium falciparum [2])	EC50 (HEK-293T)	IC50 (Plasmodium berghei [4])	remaining at 6 h, 1 µM [8]	Stability (Liver microsomes [9])	Activity (Huh-7)	further results
CCN(CC)CCCn1cc/c(=N\c2ccc(-c3ccccc3)cc2)c2ccc(Cl)cc21	>662	0.151 µM	> 100 µM					
GENTAMICIN								inhibition [3]: inactive
c1ccc(-c2ccc(/N=c3\ccn(CCCN4CCCCC4)c4cc(Nc5ccccn5)ccc34)cc2)cc1	21	0.357 µM	7.34 µM	0.44 µM				Ratio IC50 (Plasmodium berghei [5]): > 10
Clc1ccc2/c(=N/c3ccc(-c4ccccc4)cc3)ccn(CCCN3CCCCC3)c2c1	290	0.144 µM	41.8 µM					IC50 (Plasmodium falciparum [6]): 0.0523 µM; IC50 (Plasmodium falciparum [7]): 0.0737 µM
FC(F)(F)c1ccc2/c(=N/c3ccc(-c4ccccc4)cc3)ccn(CCCN3CCCCC3)c2c1	158	0.36 µM	56.8 µM		65%	Stable		IC50 (Plasmodium falciparum [6]): 0.195 µM; IC50 (Plasmodium falciparum [7]): 0.136 µM
c1ccc(-c2ccc(/N=c3\ccn(CCCN4CCCCC4)c4cc(-c5cnc6ccccc6c5)ccc34)cc2)cc1	143	0.0537 µM	7.68 µM	0.71 µM				Ratio IC50 (Plasmodium berghei [5]): > 10
CCN(CC)CCCn1cc/c(=N\c2ccc(-c3ccccc3)cc2)c2ccc(C(F)(F)F)cc21	>694	0.144 µM	> 100 µM					
CCN(CC)CCCCn1cc/c(=N\c2ccc(-c3ccccc3)cc2)c2ccc(C(F)(F)F)cc21	>1988	0.0503 µM	> 100 µM		81.5%	Stable		
Fc1ccc(/N=c2\ccn(CCCN3CCCCC3)c3cc(Cl)ccc23)cc1	>271	0.369 µM	> 100 µM	4.78 µM			Non-toxic	inhibition [3]: inactive
CCN(CC)CCCC(C)Nc1ccnc2cc(Cl)ccc12 (stereo not given) [CHLOROQUINE]								MIC [10]: 125 µM (≈ 40 µg/mL)
Fc1ccc(-c2ccc3/c(=N/c4ccc(-c5ccccc5)cc4)ccn(CCCN4CCCCC4)c3c2)cc1	138	0.0554 µM	7.63 µM	2.07 µM			Non-toxic	MIC [10]: 500 µM (≈ 258 µg/mL)
Clc1ccc2/c(=N/c3ccc(-c4ccccc4)cc3)ccn(CCN3CCCC3)c2c1	>900	0.111 µM	> 100 µM	3.46 µM				IC50 (Plasmodium falciparum [6]): 0.186 µM; IC50 (Plasmodium falciparum [7]): 0.177 µM
FC(F)(F)c1ccc2c(c1)/c(=N/c1ccc(-c3ccccc3)cc1)ccn2CCCN1CCCCC1	38	0.631 µM	23.7 µM				Non-toxic	MIC [10]: 1000 µM (≈ 490 µg/mL)
CCN(CC)CCCCn1cc/c(=N\c2ccc(-c3ccccc3)cc2)c2ccc(Cl)cc21	>1479	0.0676 µM	> 100 µM	2.65 µM	62.7%	Stable		IC50 (Plasmodium falciparum [6]): 0.0683 µM; IC50 (Plasmodium falciparum [7]): 0.0647 µM; inhibition (Plasmodium falciparum [11]): inactive
FC(F)(F)c1ccc2/c(=N/c3ccc(-c4ccccc4)cc3)ccn(CCN3CCCC3)c2c1	>442	0.226 µM	> 100 µM		79%	Stable	Non-toxic	inhibition [3]: inactive
Cc1ccc(/N=c2\ccn(CCCN3CCCCC3)c3cc(Cl)ccc23)cc1	>302	0.331 µM	> 100 µM					
Clc1ccc2/c(=N/c3ccc(Oc4ccccc4)cc3)ccn(CCCN3CCCCC3)c2c1	191	0.16 µM	30.6 µM		73%	Stable	Non-toxic	MIC [10]: 500 µM (≈ 236 µg/mL)
Clc1ccc2/c(=N/c3ccc(Br)cc3)ccn(CCCN3CCCCC3)c2c1	>1351	0.074 µM	> 100 µM	3.01 µM				
Fc1ccc(-c2ccc3/c(=N/c4ccccc4)ccn(CCCN4CCCCC4)c3c2)cc1	>463	0.216 µM	> 100 µM	1.39 µM				
CCN(CC)CCn1cc/c(=N\c2ccc(-c3ccccc3)cc2)c2ccc(C(F)(F)F)cc21	73	0.525 µM	38.5 µM	4.61 µM	80.4%	Stable	Non-toxic	inhibition [3]: inactive
Clc1ccc(/N=c2\ccn(CCCN3CCCCC3)c3cc(Cl)ccc23)cc1	>386	0.259 µM	> 100 µM	2.7 µM			Non-toxic	inhibition [3]: inactive
Clc1ccc2c(c1)/c(=N/c1ccc(-c3ccccc3)cc1)ccn2CCCN1CCCCC1	219	0.0997 µM	21.8 µM		75%	Stable	Non-toxic	Stability [12]: Stable; Drug metabolism (Liver microsomes [13]): Active; MIC [10]: 1000 µM (≈ 456 µg/mL)
Clc1ccc2/c(=N/c3ccccc3)ccn(CCCN3CCCCC3)c2c1	>366	0.273 µM	> 100 µM				Non-toxic	inhibition [3]: inactive
CCN(CC)CCn1cc/c(=N\c2ccc(-c3ccccc3)cc2)c2ccc(Cl)cc21	74	0.498 µM	37.1 µM		68%	Stable		
